High-throughput results: PubChem, The Scripps Research Institute Molecular Screening Center
GPR7 antagonist: antagonists of human GPR7 (neuropeptides B/W receptor 1); inhibition, % at 4.4 µM; actives 1.1% (n = 290,000); GPR7-expressing cells, fluorescence antagonist assay; P48145; in the data active means inhibition above about 16%, passing the limit was not always enough;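 further: cells stimulated with the agonist NPW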
CHO parental Ca: signal in parental CHO cells, OX1R antagonist counter-screen; parental CHO-K1, ATP-induced calcium, Fluo-8 fluorescence; AID 463079; actives 0.63% (n = 330,000); inhibition, % at 5.6 µM;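 active means inhibition above that plate's mean sample inhibition plus 3 SD, cut at about 26% in these data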
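Assay system – parental CHO cells · Reagent – ATP stimulus · Detection – intracellular calcium via Fluo-8 no-wash fluorescent dye · Evaluation – percent inhibition of ATP-evoked calcium rise, normalized to controls · Controls – ATP wells versus no-ATP DMSO wells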
TAAR1 agonist: agonists of human TAAR1; actives 0.99% (n = 360,000); CHO RD-HGA16 TAAR1, Fluo-8 calcium fluorescence; vehicle wells 0%, saturating PEA agonist 100%; activation, % at 3 µM; Q96RJ0; AID 624467;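 active means activation above the mean activation of all test compounds in the run plus 3 SD, cut at about 38% in these data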
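Test system: RD-HGA16 (CHO) cells co-expressing Gα16 and hTAAR1 | Doses: Single dose, 3 µM | Schedule: 17-24 h seeding, 75 min 37 °C dye, 30 min RT | Evaluation: % activation from peak over basal fluorescence ratio, DMSO-to-PEA scaled | Technique: Kinetic Fluo-8 calcium fluorescence | Benchmarks: Low control DMSO, high control PEA (EC100)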
OX1R antag-1: blocks the human orexin 1 receptor; inhibition, % at 6.6 µM; actives 1.8% (n = 330,000); OX1R-expressing cells, FRET antagonist read-out; O43613; AID 485270; in the data active means inhibition mostly above about 38%, no sharp cut-off; inactive means mostly below about 40%
Target sequence (O43613 whole entry, looked up): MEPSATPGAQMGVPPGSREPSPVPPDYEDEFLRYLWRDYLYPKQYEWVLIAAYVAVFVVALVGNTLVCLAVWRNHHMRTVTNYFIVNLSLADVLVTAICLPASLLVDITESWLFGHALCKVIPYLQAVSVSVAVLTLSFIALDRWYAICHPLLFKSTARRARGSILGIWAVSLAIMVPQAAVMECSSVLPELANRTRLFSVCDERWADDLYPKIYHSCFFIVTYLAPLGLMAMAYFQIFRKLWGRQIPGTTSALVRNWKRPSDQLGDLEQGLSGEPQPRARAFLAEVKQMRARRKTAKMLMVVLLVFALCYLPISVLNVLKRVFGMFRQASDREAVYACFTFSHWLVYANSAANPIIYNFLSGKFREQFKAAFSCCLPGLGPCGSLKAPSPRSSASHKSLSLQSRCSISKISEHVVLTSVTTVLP
TAAR1 antag: antagonists of human TAAR1; CHO RD-HGA16 TAAR1, Fluo-8 calcium fluorescence, antagonist; actives 1.5% (n = 360,000); inhibition, % at 3 µM; AID 624466; Q96RJ0;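 active means inhibition above a per-plate cutoff, the mean inhibition of test compounds on that plate plus 3 SD, cut at about 49% in these data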
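Test system: hTAAR1-expressing CHO RD-HGA16 cells, Gα16-coupled; Probe or stimulus: EC80 β-phenethylamine stimulus; Compound dosing: single nominal final test compound concentration of 3 µM; Timing: 140 s kinetic read after compound, 140 s after agonist; Signal: Fluo-8 calcium-sensitive fluorescence; Measure: % inhibition of agonist calcium response; Controls: DMSO and EC80 PEA controls.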
OX1R antag-2: antagonists of human orexin 1 receptor | inhibition, % at 5 µM | actives 0.43% (n = 330,000) | AID 434989 | CHO/OX1R cells, Fluo-8 calcium fluorescence, orexin A;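 active means inhibition above its plate's threshold, mean inhibition of all tested compounds on the plate plus 3 SD, cut at about 37% in these data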
OX1R HTRF conf: confirmation of human orexin 1 receptor antagonists, HTRF format. shares compounds with OX1R antag-1. OX1R-expressing cells, HTRF antagonist assay. inhibition, % at 6.6 µM. actives 49% (n = 1,800). AID 492964; in the data active means inhibition above about 55%;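 further: CHO cells expressing OX1R stimulated with orexin A at about EC80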
CHO-K1 HTRF: counter-screen: parental CHO-K1 HTRF response; shares compounds with OX1R antag-1; actives 48% (n = 1,800); inhibition, % at 6.6 µM; parental CHO-K1 cells, HTRF counterscreen; AID 493232; in the data active means inhibition above about 17%
Of the large screens only hits and unclear results are named; the others gave an inactive call (follow-up assays come after a bar, where shown). In the library only some 4.6% were active in any assay of this set; here they are far more common.

COCCCNC(=O)c1cc2c(=O)n3cccc(C)c3nc2n(C(C)C)c1=N	OX1R antag-1 81 | OX1R HTRF conf inactive | CHO-K1 HTRF 38
CCOc1ccccc1OCCCC(=O)Nc1cc(S(=O)(=O)N2CCCCC2)ccc1C	none (no result: GPR7 antagonist, CHO parental Ca, OX1R antag-1, OX1R antag-2)
COc1ccc(C(CNC(=O)c2ccc(OCc3csc(C)n3)cc2)N2CCCC2)cc1 (configuration not stated)	none (no result: GPR7 antagonist, CHO parental Ca, OX1R antag-1, OX1R antag-2)
CCn1c(/C=C/c2cc[n+](C)cc2)nc2ccccc21	OX1R antag-1 78 | OX1R HTRF conf inactive | CHO-K1 HTRF 59
N/C(=N/S(=O)(=O)c1ccccc1)c1cccc([N+](=O)[O-])c1	OX1R antag-1 90 | OX1R HTRF conf inactive | CHO-K1 HTRF 21
O=C1CCC(C(=O)Nc2ccc(Cl)cc2)N1 (configuration not stated)	none
O=c1ccc(-c2ccccc2)nn1Cc1ccccc1F	none (no result: CHO parental Ca, OX1R antag-1, OX1R antag-2)
COc1cc(NC(=O)c2cc3ccccc3o2)c(OC)cc1Br	none
CCOC(=O)C1CCCN(C(=O)c2cc(OC)ccc2Br)CC1 (configuration not stated)	none (no result: GPR7 antagonist, CHO parental Ca, OX1R antag-1, OX1R antag-2)
CCOC(=O)c1ccc(NS(=O)(=O)c2cc(-c3nnnn3CC)ccc2OC)cc1	none
CCCCN(C)Cc1c(O)ccc2c(-c3ccccc3)cc(=O)oc12	OX1R antag-1 85 | OX1R HTRF conf inactive | CHO-K1 HTRF inactive
COc1cccc2cc(-c3cn4ccc(C)cc4n3)c(=O)oc12	OX1R antag-1 86 | OX1R HTRF conf 91 | CHO-K1 HTRF inactive
CCC(C(=O)NC(C)(C)C)n1c(-c2ccc(C)cc2)nc2ccccc21 (configuration not stated)	none (no result: GPR7 antagonist, CHO parental Ca, OX1R antag-1, OX1R antag-2)
Cc1ccc2nc3c(cc(C(=O)NCC4CCCO4)c(=N)n3CCCOC(C)C)c(=O)n2c1 (configuration not stated)	OX1R antag-1 82 | OX1R HTRF conf inactive | CHO-K1 HTRF 85
NC(=O)c1c(N)[nH]c(C(=O)c2ccccc2)c1-c1ccc2c(c1)OCO2	none (no result: GPR7 antagonist, CHO parental Ca, OX1R antag-1, OX1R antag-2)
Nc1[nH]c(C(=O)c2ccc(Br)cc2)c(-c2ccccn2)c1C(=O)NCCc1c[nH]c2ccccc12	none (no result: GPR7 antagonist, CHO parental Ca, OX1R antag-1, OX1R antag-2)
CCC(=O)N1CCC2(CC1)Oc1ccc(F)cc1C(=O)C21CC(c2cccnc2)=NO1 (configuration not stated)	OX1R antag-1 78 (no result: GPR7 antagonist) | OX1R HTRF conf inactive | CHO-K1 HTRF inactive
CCN1CCc2c(C#N)c(N3CCOCC3)nc(NCCO)c2C1	OX1R antag-1 78 | OX1R HTRF conf inactive | CHO-K1 HTRF inactive
O=c1c2ccccc2nc2c3ccccc3c(NCc3ccccn3)nn12	OX1R antag-1 90 | OX1R HTRF conf 88 | CHO-K1 HTRF inactive
CCC(=O)Nc1ccc2oc(-c3ccccc3Br)nc2c1	OX1R antag-1 84 | OX1R HTRF conf inactive | CHO-K1 HTRF inactive
C[C@H](NC(=O)[C@@H]1CCCN1C(=O)[C@@H]1CCCN1C(=O)c1cccs1)c1ccccc1	none (no result: GPR7 antagonist, CHO parental Ca, OX1R antag-1, OX1R antag-2)
COC(=O)[C@]12CCCCC=C1N(Cc1ccc(Cl)cc1Cl)C(=O)[C@H](CC(=O)NCCCN1CCCC1=O)C2	none (no result: GPR7 antagonist, CHO parental Ca, OX1R antag-1, OX1R antag-2)
CCNC(=O)c1ccc2c(c1)S(=O)(=O)c1ccccc1C2=O	OX1R antag-1 189 | OX1R HTRF conf inactive | CHO-K1 HTRF 67
COc1ccc(C(O)c2nc(-c3cc(F)cc(F)c3)cs2)cc1 (configuration not stated)	none (no result: GPR7 antagonist, CHO parental Ca, OX1R antag-1, OX1R antag-2)
CC(=O)NCCNC(=O)c1ccc2c(c1)S(=O)(=O)c1ccccc1C2=O	OX1R antag-1 86 | OX1R HTRF conf inactive | CHO-K1 HTRF 85
CCCS(=O)(=O)N1CCCC(C(=O)NCCCN(Cc2ccccc2)C(C)C)C1 (configuration not stated)	OX1R antag-1 107 | OX1R HTRF conf inactive | CHO-K1 HTRF inactive
COc1cccc2cc(-c3cn4cccc(C)c4n3)c(=O)oc12	none
Cc1ccc2nc3c(cc(C(=O)NCC4CCCO4)n3C)c(=O)n2c1 (configuration not stated)	none (no result: CHO parental Ca, TAAR1 agonist, OX1R antag-1, TAAR1 antag, OX1R antag-2)
